These results are taken from ChEMBL document CHEMBL4196041 (Eur J Med Chem, 2018).

SMILES strings stand for the structures. Where only a bound is given, the exact number is not on record here.

Series [1] has as its target T1, 3',5'-cyclic-AMP phosphodiesterase 4B (Homo sapiens, UniProt Q07343). Kind of series: Inhibition of human PDE4B by ELISA.
Series [2] is described as follows: Drug level in Wistar rat liver S9 fraction treated with N-(benzo[d]thiazol-6-yl)-3-(cyclopropylmethoxy)-4-(difluoromethoxy)benzamide at 20 uM in presence of NADPH by UPLC-MS/MS analysis. In kind it is ADME, subcellular. To be noted: s9, 20 µM.
Series [3] can be described thus: Half life in Sprague-Dawley rat at 1 mg/kg, sc administered as single dose by UPLC-MS/MS analysis. In kind it is ADME, organism-based. To be noted: in vivo.
Series [4] has as its target T1, 3',5'-cyclic-AMP phosphodiesterase 4B. Kind of series: Inhibition of PDE4B (unknown origin) assessed as increase in cAMP level after 3 hrs by cell based ELISA relative to roflumilast.
The species entered for series [5] is Homo sapiens. Nature of the series: Selectivity ratio of IC50 for human PDE4D to IC50 for human PDE4B.
Series [6] in a line: Metabolic stability in Wistar rat liver S9 fraction assessed as parent compound remaining at 20 uM in presence of NADPH by UPLC-MS/MS analysis. Particulars: read-out: Stability. Type of series: ADME, subcellular.
A short description of series [7]: AUC (0 to t) in Sprague-Dawley rat at 1 mg/kg, sc administered as single dose by UPLC-MS/MS analysis. To be noted: in vivo. Type of series: ADME, organism-based.
Series [8] in a line: AUC (0 to infinity) in Sprague-Dawley rat at 1 mg/kg, sc administered as single dose by UPLC-MS/MS analysis. To be noted: in vivo. Further details: dose 1 mg/kg, route subcutaneous, time infinity. In kind it is ADME, organism-based.
A short description of series [9]: Protein binding in human plasma after 5 hrs by equilibrium dialysis method. Particulars: read-out: PPB (converted). In kind it is ADME, cell-free. Summed up: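 Equilibrium dialysis across a cellulose membrane (MWCO 12-14 kDa) against isotonic PBS pH 7.4, with human plasma, 37°C for 5 hr. Compound in the plasma and buffer compartments measured by validated RP-HPLC-UV. %Bound = [1 − (buffer conc/plasma conc)] × 100.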

The nature of series [10]: Intrinsic clearance in Wistar rat liver S9 fraction at 20 uM in presence of NADPH by UPLC-MS/MS analysis. In kind it is ADME, subcellular.
A short description of series [11]: Cmax in Sprague-Dawley rat at 1 mg/kg, sc administered as single dose by UPLC-MS/MS analysis. In kind it is ADME, organism-based. Also on record: dose 1 mg/kg, route subcutaneous. To be noted: in vivo.
Series [12] deals with T1, 3',5'-cyclic-AMP phosphodiesterase 4B. Nature of the series: Inhibition of PDE4B (unknown origin) assessed as reduction in TNFalpha level after 1.5 hrs by cell based ELISA. Particulars: concentration not given here.
A short description of series [13]: Half life in Wistar rat liver S9 fraction at 20 uM in presence of NADPH by HPLC-UV analysis. In kind it is ADME, subcellular. A digest of the protocol: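 Phase I stability in liver S9 (9,000× g) from male Wistar rats, prepared at 0–4°C. […] Stopped with cold acetonitrile plus chlorzoxazone internal standard. Centrifuged, then intact compound quantified by HPLC-UV; t1/2 and CLint derived from this.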

The target of series [14] is 3',5'-cyclic-AMP phosphodiesterase 4D (Homo sapiens, UniProt Q08499). Kind of series: Inhibition of human PDE4D by ELISA.
3',5'-cyclic-AMP phosphodiesterase 4D, sequence (Q08499 whole entry): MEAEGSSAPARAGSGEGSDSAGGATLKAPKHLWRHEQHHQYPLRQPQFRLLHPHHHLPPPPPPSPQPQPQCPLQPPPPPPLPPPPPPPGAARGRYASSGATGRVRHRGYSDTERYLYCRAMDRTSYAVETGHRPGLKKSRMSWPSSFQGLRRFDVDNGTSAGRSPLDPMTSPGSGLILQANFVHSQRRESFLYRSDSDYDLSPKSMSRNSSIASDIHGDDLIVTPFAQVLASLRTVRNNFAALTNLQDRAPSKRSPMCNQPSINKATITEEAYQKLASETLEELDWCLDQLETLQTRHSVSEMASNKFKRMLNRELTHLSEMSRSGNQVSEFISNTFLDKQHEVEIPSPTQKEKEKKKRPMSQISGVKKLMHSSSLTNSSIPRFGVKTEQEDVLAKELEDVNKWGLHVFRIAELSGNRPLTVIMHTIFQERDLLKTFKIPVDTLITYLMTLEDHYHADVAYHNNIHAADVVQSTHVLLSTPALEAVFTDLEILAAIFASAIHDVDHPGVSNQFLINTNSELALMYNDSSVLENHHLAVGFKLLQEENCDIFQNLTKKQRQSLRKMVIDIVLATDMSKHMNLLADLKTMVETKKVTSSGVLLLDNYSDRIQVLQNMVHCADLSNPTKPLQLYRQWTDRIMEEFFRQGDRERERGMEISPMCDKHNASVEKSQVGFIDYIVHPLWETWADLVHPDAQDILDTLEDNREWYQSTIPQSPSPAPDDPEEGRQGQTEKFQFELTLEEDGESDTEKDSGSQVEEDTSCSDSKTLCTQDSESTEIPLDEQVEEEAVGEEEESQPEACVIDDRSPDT
The nature of series [15]: Tmax in Sprague-Dawley rat at 1 mg/kg, sc administered as single dose by UPLC-MS/MS analysis. In kind it is ADME, organism-based. Particulars: in vivo.
Series [16] has as its target T1, 3',5'-cyclic-AMP phosphodiesterase 4B. Nature of the series: Inhibition of PDE4B (unknown origin) assessed as increase in cAMP level by measuring cAMP level after 3 hrs by cell based ELISA.
A short description of series [17]: Drug metabolism in Wistar rat liver S9 fraction assessed as aromatic hydroxylation of benzathiazole moiety at 20 uM in presence of NADPH by UPLC-MS/MS analysis. In kind it is ADME, subcellular. Particulars: s9, 20 µM.
A short description of series [18]: Drug metabolism in Wistar rat liver S9 fraction assessed as N-(4-amino-3-mercaptophenyl)-3-(cyclopropylmethoxy)-4-(difluoromethoxy)benzamide formation at 20 uM in presence of NADPH by UPLC-MS/MS analysis. Type of series: ADME, subcellular. To be noted: s9, 20 µM.
A short description of series [19]: Drug metabolism in Wistar rat liver S9 fraction assessed as 3-(cyclopropylmethoxy)-4-(difluoromethoxy)-N-(2-hydroxybenzo[d]thiazol-6-yl)benzamide formation at 20 uM in presence of NADPH by UPLC-MS/MS analysis. In kind it is ADME, subcellular. Particulars: s9, 20 µM.

T1 sequence (Q07343 whole entry): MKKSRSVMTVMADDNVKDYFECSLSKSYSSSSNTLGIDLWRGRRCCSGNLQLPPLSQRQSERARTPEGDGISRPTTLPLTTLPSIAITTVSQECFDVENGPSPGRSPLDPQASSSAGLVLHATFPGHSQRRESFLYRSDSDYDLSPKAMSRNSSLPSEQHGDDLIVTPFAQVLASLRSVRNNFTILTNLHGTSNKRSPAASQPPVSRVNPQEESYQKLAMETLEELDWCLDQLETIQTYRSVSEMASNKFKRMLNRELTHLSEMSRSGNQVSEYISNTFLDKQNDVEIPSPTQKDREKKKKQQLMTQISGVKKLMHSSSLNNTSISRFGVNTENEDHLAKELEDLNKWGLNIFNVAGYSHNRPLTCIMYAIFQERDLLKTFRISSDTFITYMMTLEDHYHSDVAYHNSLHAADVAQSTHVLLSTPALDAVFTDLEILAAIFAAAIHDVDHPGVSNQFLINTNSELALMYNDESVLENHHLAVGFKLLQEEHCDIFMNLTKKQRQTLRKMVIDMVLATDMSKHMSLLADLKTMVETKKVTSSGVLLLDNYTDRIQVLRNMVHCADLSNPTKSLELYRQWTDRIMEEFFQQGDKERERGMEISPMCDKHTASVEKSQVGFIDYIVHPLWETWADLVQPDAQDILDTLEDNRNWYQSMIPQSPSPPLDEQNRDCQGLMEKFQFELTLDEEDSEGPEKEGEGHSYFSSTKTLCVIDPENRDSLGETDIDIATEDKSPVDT

For the molecule `Cc1nc2ccc(NC(=O)c3ccc(OC(F)F)c(OCC4CC4)c3)cc2s1`, the IC50 in series [1] came out at 1.26 nM.

Take `COc1cccc2sc(NC(=O)c3ccc(OC(F)F)c(OCC4CC4)c3)nc12`: in series [1], 1.06 nM corresponded to half-maximal inhibition (IC50).

Consider `O=C(Nc1nc2ccc([N+](=O)[O-])cc2s1)c1ccc(OC(F)F)c(OCC2CC2)c1`, for which half-maximal inhibition in series [1] (IC50) was put at 8.67 nM.

Turning to `COc1ccc2nc(NC(=O)c3ccc(OC(F)F)c(OCC4CC4)c3)sc2c1`, the IC50 in [1] is 2.28 to 2.29 nM.

`O=C(Nc1nc2ccc(F)cc2s1)c1ccc(OC(F)F)c(OCC2CC2)c1` displayed an IC50 in series [1] of 1.87 nM.

For the molecule `O=C(Nc1ccc2nc(O)sc2c1)c1ccc(OC(F)F)c(OCC2CC2)c1`, the Drug metabolism result in [2] was “Metabolite_Detected”.

For the molecule `O=C(Nc1nc2ccc(C(F)(F)F)cc2s1)c1ccc(OC(F)F)c(OCC2CC2)c1`, 5.23 nM corresponded to half-maximal inhibition in series [1] (IC50). This lies in the single-digit nanomolar range.

For the molecule `O=C(Nc1ccc2nc(S)sc2c1)c1ccc(OC(F)F)c(OCC2CC2)c1`, in series [3], the half-life was 22 h. Moreover, in [4], the fold change (FC) is greater than 2. In [5], the Ratio IC50 amounted to 6.05. In addition, the remaining at 20 µM in series [6] turned out to be 84.2%. For the same molecule, the IC50 in series [1] amounted to 0.75 nM; in series [14], 4.54 nM. In series [7], this molecule showed an AUC(0-t) of 622 µg·h/mL. Further, the AUC(0-inf) in [8] was found to be 1040 µg·h/mL. Also, in series [9], the fraction unbound at 5 h was 0.463. For the same molecule, the CLint at 20 µM in series [10] was 5.67 mL/min/kg. The same molecule showed a Cmax in series [11] of 114 µg/mL. Also, the inhibition in series [12] worked out at 67.8%. The half-life at 20 µM in [13] was found to be 4.13 h. In series [15], the Tmax worked out at 2 h. Also, in series [16], the Activity was found to be 4.45 pmol/mL.

In the case of `O=C(Nc1nc2ccccc2s1)c1ccc(OC(F)F)c(OCC2CC2)c1`, the half-life in [3] was 9.82 h. Also, the Ratio IC50 in series [5] was found to be 8.89. Further, the remaining at 20 µM in series [6] was 36.4%. The Drug metabolism result in [17] is reported as “Metabolite_Detected”. Also, the IC50 came out at 0.57 nM in series [1] and 5.07 nM in series [14]. In series [7], this molecule displayed an AUC(0-t) of 594 µg·h/mL. In series [8], this molecule came in with an AUC(0-inf) of 800 µg·h/mL. In addition, the CLint at 20 µM in [10] came to 33.2 mL/min/kg. In addition, the highest concentration (Cmax) in [11] is 95.5 µg/mL. For the same molecule, the inhibition in [12] worked out at 58.6%. In addition, in series [13], the half-life at 20 µM was found to be 0.705 h. Also, the Tmax in series [15] was 1 h. Moreover, in series [16], the Activity worked out at 2.68 pmol/mL.

In series [3], `O=C(Nc1c(Cl)cncc1Cl)c1ccc(OC(F)F)c(OCC2CC2)c1` [ROFLUMILAST] had a half-life of 6.94 h. This molecule also had an AUC(0-t) in series [7] of 449 µg·h/mL. The AUC(0-inf) in series [8] was determined as 500 µg·h/mL. In addition, the fraction unbound at 5 h in series [9] is 0.0151. Further, the CLint at 20 µM in series [10] came out at 114 mL/min/kg. Further, the Cmax in series [11] turned out to be 109 µg/mL. Further, the inhibition in series [12] was 70.3%. Besides, in series [13], the half-life at 20 µM was 0.205 h. For the same molecule, the time to peak (Tmax) in [15] turned out to be 1 h. Besides, the Activity in series [16] was found to be 1.9 pmol/mL.

Turning to `COc1cc2nc(NC(=O)c3ccc(OC(F)F)c(OCC4CC4)c3)sc2cc1OC`, the IC50 in [1] worked out at 1.17 nM.

`O=C(Nc1ccc2ncsc2c1)c1ccc(OC(F)F)c(OCC2CC2)c1` had a half-life in series [3] of 22 h. Moreover, the Ratio IC50 in [5] came to 4.01. For the same molecule, in series [6], the remaining at 20 µM came to 36.8%. For the same molecule, the results for the IC50 in series [1] and in series [14] were 0.68 nM and 2.73 nM, respectively. In [7], the exposure AUC(0-t) came to 892 µg·h/mL. In series [8], this molecule showed an area under the curve AUC(0-inf) of 1620 µg·h/mL. For the same molecule, the fraction unbound at 5 h in series [9] was 0.0361. In addition, the Drug metabolism result in series [18] and in series [19] was “Metabolite_Detected” each time. The CLint at 20 µM in [10] stood at 22.3 mL/min/kg. This molecule also displayed a Cmax in series [11] of 86.2 µg/mL. Further, the half-life at 20 µM in series [13] was found to be 1.05 h. Further, in series [15], the Tmax came to 2 h.

With `N#Cc1ccc2nc(NC(=O)c3ccc(OC(F)F)c(OCC4CC4)c3)sc2c1`, in series [1], it took 1.28 nM to reach half-maximal inhibition (IC50).

Molecule `CCOc1ccc2nc(NC(=O)c3ccc(OC(F)F)c(OCC4CC4)c3)sc2c1` displayed an IC50 in series [1] of 2.92 nM.

Consider `Nc1ccc(NC(=O)c2ccc(OC(F)F)c(OCC3CC3)c2)cc1S`, for which the Drug metabolism result in series [2] is listed as “Metabolite_Detected”.

For `O=C(Nc1nc2ccc(Cl)cc2s1)c1ccc(OC(F)F)c(OCC2CC2)c1`, in series [1], the IC50 is 1.22 nM. That is a single-digit nanomolar value.

`O=C(Nc1nccs1)c1ccc(OC(F)F)c(OCC2CC2)c1` yielded an IC50 in series [1] of 1.6 nM.
